Data on 25 molecules can be found in ChEMBL document CHEMBL4118207, “Docking Screens for Dual Inhibitors of Disparate Drug Targets for Parkinson's Disease” (J Med Chem, 2018).

The target of data set [1] is T1, Adenosine receptor A2a (Homo sapiens, UniProt P29274). Put plainly: Displacement of [3H]ZM241385 from A2A receptor in human HeLa cell membranes after 30 mins by beta-scintillation counting method. (In a radioligand displacement assay an active substance lowers the binding of a labelled ligand.)
Data set [2] has as its target T1, Adenosine receptor A2a. Put plainly: Displacement of [3H]ZM241385 from A2A receptor in human HeLa cell membranes at 30 uM after 30 mins by beta-scintillation counting method relative to control.
For data set [3], the target named is T1, Adenosine receptor A2a. Put plainly: Antagonist activity at human A2A receptor expressed in CHO cells assessed as inhibition of NECA-stimulated cAMP accumulation at 100 nM preincubated for 15 mins followed by NECA addition measured after 15 mins by enzyme immunoassay. Type of data set: functional, cell-based. The essentials:
(§1)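 CHO cells stably transfected with human A2A receptor, seeded 10^4 cells/well 24 h before assay. Washed in DMEM/F-12 with 25 mM Hepes pH 7.4, then switched to the same buffer plus 20 µM rolipram. Compound preincubated 15 min at 37 °C, NECA added at several concentrations for 15 min at 37 °C. cAMP measured by enzyme immunoassay.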

The test system of data set [4] is SH-SY5Y. Put plainly: Cytoprotection against 6-OHDA-induced neurotoxicity in human SH-SY5Y cells assessed as reduction in 6-OHDA-induced cell viability decrease at 0.15 uM preincubated for 3 hrs followed by 6-OHDA addition measured after 24 hrs by resazurin dye based assay relative to control. Type of data set: functional. An outline of the steps:
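Human SH-SY5Y cells seeded 2.5 x 10^4/well in phenol-red-free DMEM with 1% FBS and 10 µM retinoic acid for 72 h to differentiate. Compound (0.1% v/v DMSO) pretreatment 3 h, then freshly prepared 20 µM 6-OHDA in saline/0.007% ascorbic acid for 24 h. Resazurin (0.02 mg/mL final) added for 2 h as the viability read-out.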
(The colour change of resazurin is a common sign of viable cells or microbes.)

Data set [5] addresses T1, Adenosine receptor A2a. Put plainly: Displacement of [3H]ZM241385 from A2A receptor in human HeLa cell membranes at 10 uM after 30 mins by beta-scintillation counting method.
Data set [6] concerns the target T1, Adenosine receptor A2a. Put plainly: Antagonist activity at human A2A receptor expressed in CHO cells assessed as inhibition of NECA-stimulated cAMP accumulation at 1 uM preincubated for 15 mins followed by NECA addition measured after 15 mins by enzyme immunoassay. Type of data set: functional, cell-based. The essentials: as §1
(In general: Cyclic AMP is a second messenger, typically raised through Gs and lowered through Gi signalling.)

The target in data set [7] is T2, Amine oxidase [flavin-containing] B (Homo sapiens, UniProt P27338).
T2 sequence (P27338 whole entry): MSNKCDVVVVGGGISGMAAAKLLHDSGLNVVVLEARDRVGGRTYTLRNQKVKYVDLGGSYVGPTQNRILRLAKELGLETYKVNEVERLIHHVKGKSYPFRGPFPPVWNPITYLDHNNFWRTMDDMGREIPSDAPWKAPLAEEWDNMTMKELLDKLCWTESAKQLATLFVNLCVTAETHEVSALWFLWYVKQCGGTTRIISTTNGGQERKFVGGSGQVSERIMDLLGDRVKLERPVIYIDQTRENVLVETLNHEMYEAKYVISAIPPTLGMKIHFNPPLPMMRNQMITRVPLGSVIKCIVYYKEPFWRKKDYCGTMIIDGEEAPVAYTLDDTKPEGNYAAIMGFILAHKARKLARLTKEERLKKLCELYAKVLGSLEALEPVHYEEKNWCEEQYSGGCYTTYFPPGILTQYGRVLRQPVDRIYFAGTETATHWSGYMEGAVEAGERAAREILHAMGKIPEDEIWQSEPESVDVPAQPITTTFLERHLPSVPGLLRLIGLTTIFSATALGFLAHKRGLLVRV
Put plainly: Inhibition of recombinant human MAO-B expressed in baculovirus infected BTI insect cells at 10 uM using tyramine as substrate preincubated for 30 mins followed by substrate addition measured after 60 mins by amplex red reagent based fluorescence assay. The settings on record: 1 h. An outline of the steps: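 Human recombinant MAO-B (final 1 U/mL) in 50 mM Tris-HCl pH 7.5, 0.05% CHAPS, 1% DMSO. Compound added from DMSO stock and pre-incubated 30 min at room temperature. Reaction started with tyramine (10 µM in 2-fold mix) and run 60 min at room temperature. HRP (final 0.1 U/mL) plus Amplex Red (final 10 µM) added; resorufin read at ex 535/em 590 nm over 30 min.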

The target of data set [8] is T2, Amine oxidase [flavin-containing] B. Put plainly: Inhibition of recombinant human MAO-B expressed in baculovirus infected BTI insect cells using tyramine as substrate preincubated for 30 mins followed by substrate addition measured after 60 mins by amplex red reagent based fluorescence assay. The essentials:
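Recombinant human MAO-B, final 1 U/mL, in 50 mM Tris-HCl pH 7.5 with 0.05% CHAPS and 1% DMSO. Compounds dosed acoustically over 10^-9 to 10^-4 range, preincubated 30 min at room temperature. Interference controlled without enzyme, with added H2O2.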

Data set [9] has the same target. Put plainly: Inhibition of recombinant human MAO-B expressed in baculovirus infected BTI insect cells at 30 uM using tyramine as substrate preincubated for 30 mins followed by substrate addition measured after 60 mins by amplex red reagent based fluorescence assay relative to control. To be noted: 1 h.
For data set [10] the target is unchanged. Put plainly: Inhibition of recombinant human MAO-B expressed in baculovirus infected BTI insect cells using tyramine as substrate preincubated for 30 mins followed by substrate addition measured after 60 mins in presence of Triton X-100 by amplex red reagent based fluorescence assay. The settings on record: 1 h.

By Ki is commonly meant the dissociation constant of the complex between target and ligand, obtained from inhibition or displacement. High values mean lower affinity, low ones higher affinity. The inhibition is how much of the control response was suppressed. As usually defined, the IC50 is the concentration needed to halve the response being measured.

Active and inactive are the calls of the source. The rule behind the calls is not given here. Some results are limits rather than exact numbers.

T1 sequence (P29274 whole entry): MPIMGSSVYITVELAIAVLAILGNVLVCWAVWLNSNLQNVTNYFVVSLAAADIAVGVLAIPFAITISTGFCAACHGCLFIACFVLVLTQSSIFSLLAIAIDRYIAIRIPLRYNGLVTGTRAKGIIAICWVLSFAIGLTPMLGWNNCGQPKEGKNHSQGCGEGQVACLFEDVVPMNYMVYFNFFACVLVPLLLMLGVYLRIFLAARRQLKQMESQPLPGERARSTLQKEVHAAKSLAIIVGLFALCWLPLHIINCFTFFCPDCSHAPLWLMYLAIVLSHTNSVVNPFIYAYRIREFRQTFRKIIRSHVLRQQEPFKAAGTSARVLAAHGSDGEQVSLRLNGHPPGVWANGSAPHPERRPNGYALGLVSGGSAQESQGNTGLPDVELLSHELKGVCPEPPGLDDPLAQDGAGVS

`COc1cccc(COC(=O)c2nn(-c3ccccc3)nc2N)c1`: affinity in data set [1] was put at a Ki of 19 nM. The inhibition in data set [2] was over 60%. For the same molecule, the inhibition entry in data set [3] was “Active”. For the same molecule, the Activity in data set [4] worked out at 13%.

Take `Nc1nn(-c2ccc(Cl)cc2)nc1C(=O)CCc1ccccc1`: the inhibition entry in data set [5] was “inactive”.

As for `Nc1nn(-c2ccccc2)nc1C(=O)CCc1ccccc1`, the affinity in [1] corresponds to a Ki of 2000 nM. Further, the inhibition result in data set [5] is “inactive”.

On to `Cc1ccccc1-n1nc(N)c(C(=O)CCc2ccccc2)n1`, for which the inhibition entry in [5] was “inactive”.

Take `O=C(Nc1nc2cccc(Cl)c2[nH]1)c1ccccc1`: the Ki in data set [1] worked out at 99 nM. In addition, the inhibition result in data set [6] is “Active”. Besides, the Activity in [4] turned out to be 14%.

As to `Nc1nn(-c2ccccc2)nc1C(=O)O`, in [5], the inhibition result was “inactive”. Also, the “inhibition (INH)” value in data set [7] is “Not Active”.

`Cc1cccc(C(=O)Nc2nc3ccccc3[nH]2)c1`: the inhibition entry in data set [5] is “inactive”.

Consider `Cc1ccc(C(=O)Nc2nc3ccccc3[nH]2)cc1`, for which, in data set [5], the inhibition result was “inactive”.

Turning to `C[C@@H]1Oc2ccc(Nc3ncnc4c3oc3ccccc34)cc2NC1=O`, the Ki in [1] came to 1200 nM. Besides, the IC50 in data set [8] is 1700 nM. Also, the inhibition in data set [2] was over 60%. In addition, in [9], the inhibition at 30 µM was over 70%.

Molecule `Cc1ccccc1COC(=O)c1nn(-c2ccccc2)nc1N` displayed an inhibition constant Ki in data set [1] of 49 nM. The IC50 in [8] turned out to be 500 nM.

`Cc1ccc(COC(=O)c2nn(-c3ccccc3)nc2N)cc1` registered a Ki in data set [1] of 150 nM. Besides, in [8], the IC50 turned out to be 3800 nM. In data set [10], the “inhibition (INH)” value is recorded as “Active”.

Take `Nc1nn(-c2ccccc2)nc1C(=O)OCc1ccccc1`: the affinity in data set [1] corresponds to a Ki of 31 nM. In addition, the IC50 in data set [8] came to 380 nM. This molecule also yielded an inhibition in data set [2] of over 60%. In addition, in [9], the inhibition at 30 µM is over 70%.

In data set [1], `Cc1cccc(-n2nc(N)c(C(=O)CCc3ccccc3)n2)c1` showed a Ki of 250 nM. Further, in data set [5], the inhibition entry was “inactive”.

For the molecule `O=C(Nc1nc2ccccc2[nH]1)c1ccccc1O`, the inhibition result in data set [5] was “inactive”.

`COc1cccc2nc(NC(=O)c3ccccc3)[nH]c12` had an inhibitory constant (Ki) in [1] of 530 nM. Besides, the inhibition result in data set [5] was “inactive”.

As to `O=C(Nc1nc2ccccc2[nH]1)c1ccccc1`, the affinity in [1], expressed as Ki, was 2700 nM. Also, the concentration for half-maximal inhibition (IC50) in data set [8] is 5000 nM. This molecule also registered an inhibition in data set [2] of over 60%. Moreover, the inhibition at 30 µM in [9] is over 70%. The “inhibition (INH)” value in data set [10] is reported as “Active”.

Consider `COc1cccc(CO)c1`, for which, in data set [5], the inhibition entry was “inactive”. The “inhibition (INH)” value in [7] was “Not Active”.

Regarding `Cc1ccccc1C(=O)Nc1nc2ccccc2[nH]1`, the inhibition entry in data set [5] is “inactive”.

Regarding `Nc1nn(-c2ccccc2)nc1C(=O)NCc1ccccc1`, in data set [1], the Ki worked out at 23 nM. In addition, the inhibition result in data set [5] is “inactive”.

In the case of `COc1cccc(C(=O)Nc2nc3ccccc3[nH]2)c1`, in data set [5], the inhibition result is “inactive”.

Molecule `Nc1nn(-c2ccccc2Cl)nc1C(=O)CCc1ccccc1` displayed a Ki in [1] of 630 nM. Moreover, in data set [5], the inhibition entry is “inactive”.

As to `Cc1ccc2nc(NC(=O)c3ccccc3)[nH]c2c1`, the inhibition result in data set [5] was “inactive”.

As for `Cc1ccc(C(=O)Nc2nc3ccccc3[nH]2)cc1C`, the inhibition result in data set [5] was “inactive”.

For the molecule `Cc1ccc(-n2nc(N)c(C(=O)CCc3ccccc3)n2)cc1`, in [5], the inhibition result is “inactive”.

As to `Cn1c(=O)c2c(nc(/C=C/c3cccc(Cl)c3)n2C)n(C)c1=O`, in [4], the Activity is given as 13%.
